Results collected from several papers.
Protocols differ between the studies behind these lines.
Target: 5'-AMP-activated protein kinase catalytic subunit alpha-2 (PRKAA2, Homo sapiens, UniProt P54646)

SMILES	test	setting	quantity	value
COc1cc(Cl)c(C(=O)N[C@@H](CN[C@H]2CC[C@@H](N)CC2)Cc2ccc(C#N)cc2)cc1-c1ccc(CN[C@H](C)c2ccc(C)cc2)o1	enzyme activity, inhibitor	1 µM	remaining activity	89%
CCCOc1ccc(OC)c(F)c1C(=O)c1ccc(C(=O)N[C@@H]2CNC[C@H]2NC(=O)c2ccc3[nH]ncc3c2)cc1	enzyme activity, inhibitor	0.75 µM	remaining activity	6%
CC(=O)N1CCC(c2ccc(C(=O)NC(=N)N)cc2C(F)(F)F)CC1	cell-free assay, competition with immobilised ligand	1 µM	remaining binding	100%
Cc1cnc(NC2CCOCC2)nc1-n1cnc(C(=O)NC(CN)c2cc(F)cc(Cl)c2)c1 (stereo not drawn)	enzyme activity, inhibitor, radiometric	1 µM	remaining activity	31%
Cc1ccc(C(=O)Nc2ccc(CN3CCN(C)CC3)c(C(F)(F)F)c2)cc1C#Cc1cnc2cccnn12	enzyme activity	23.5 nM	remaining activity	99%
CC(=O)N1CCC(c2ccc(C(=O)NC3=NCCN3)cc2C(F)(F)F)CC1	cell-free assay, competition with immobilised ligand	1 µM	remaining binding	100%
c1ccc(CNc2nc(N3CCOc4ccccc43)nc3c2CCCC3)cc1	target engagement in cells, inhibitor, chemoproteomics	20 mM	inhibition	-6.2%
COc1cc(-c2cc(-c3ccc(N4CCNCC4)cc3)cnc2C)cc(OC)c1OC	enzyme activity, inhibitor	1 µM	inhibition	1%
CCCCN(CCCC)C(=O)CN1C[C@H](c2cc(OC)c3c(c2)OCO3)[C@@H](C(=O)O)[C@@H]1CC(C)(C)CCC	cell-free assay, competition with immobilised ligand	1 µM	remaining binding	100%
Nc1ncnc2occ(-c3ccc(NC(=O)Nc4cc(C(F)(F)F)ccc4F)cc3)c12	cell-free assay	20 µM	remaining signal	7.6%
O=C(O)c1cc(-c2ccc(C3CCNCC3)cc2)c2ccc(-c3ccc(C(F)(F)F)cc3)cc2c1	cell-free assay, competition with immobilised ligand	1 µM	remaining binding	100%
C=CC(=O)Nc1cc(Nc2nccc(Nc3cc(Cl)c(F)cc3C(C)(C)O)n2)c(OC)cc1N1CC[C@@H](N(C)C)C1	enzyme activity, inhibitor	1 µM	inhibition	12%
